EC50, Relative activity and ED50 data for 20 molecules are collected here from ChEMBL document CHEMBL1124769, “Retinobenzoic acids. 5. Retinoidal activities of compounds having a trimethylsilyl or trimethylgermyl group(s) in human promyelocytic leukemia cells HL-60” (1990).

Assay [1] has as its system HL-60. The experiment in a line: Ability to induce differentiation of human promyelocytic leukemia cell line HL-60 to mature granulocytes. In kind it is functional. The following applies: for EC50: read-out: ED50 (the source's name). The method in brief:
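HL-60 cells in RPMI1640 with 5% FCS, penicillin G and streptomycin, at 37 °C in 5% CO2. Seeded at ~8 × 10^4 cells/mL and exposed 4 days to compound from a 0.2 mM ethanol stock (final ethanol <0.5%, ethanol-only controls). Read by Wright-Giemsa differential counts and NBT reduction (0.2% NBT plus TPA, 20 min, 37 °C), ≥200 cells each. ED50 from NBT data (van der Waerden method).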

The test system of assay [2] is HL-60. The experiment in a line: Relative activity against human promyelocytic leukemia HL-60 cells. Type of assay: functional. The gist of the method: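 Relative activity was computed as ED50 of retinoic acid ÷ ED50 of test compound × 100. Both ED50s came from concurrent 4-day HL-60 NBT-reduction differentiation assays spanning 5 orders of magnitude in concentration, each run at least twice. Values are representative ones or means.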

In the case of `CC(C)c1cccc(NC(=O)c2ccc(C(=O)O)cc2)c1`, in the assay with HL-60 [1], the EC50 was 0.68 µM.

`CC(C)(C)c1ccc(C(=O)/C=C/c2ccc(C(=O)O)cc2)cc1`: in the assay with HL-60 [2], the Relative activity was 3.9.

On to `CC(C)(C)c1cc(C(=O)/C=C/c2ccc(C(=O)O)cc2)cc(C(C)(C)C)c1`, for which, in the assay with HL-60 [2], the Relative activity turned out to be 640.

“4-[3-Oxo-3-(3-trimethylgermanyl-phenyl)-propenyl]-benzoic acid (Ch60G)” showed an ED50 in the assay with HL-60 [1] of 0.04 µM. Besides, the Relative activity in the assay with HL-60 [2] was found to be 4.5.

Molecule “4-[3-(2,5-Bis-trimethylgermanyl-phenyl)-3-oxo-propenyl]-benzoic acid (Ch55G)” came in with an ED50 in the assay with HL-60 [1] of 0.00021 µM. The same molecule came in with a Relative activity in the assay with HL-60 [2] of 1000.

With `C[Si](C)(C)c1cccc(/C=C/c2ccc(C(=O)O)cc2)c1`, the EC50 in the assay with HL-60 [1] turned out to be 0.001 µM. The same molecule returned a Relative activity in the assay on HL-60 [2] of 85.

Consider `C[Si](C)(C)c1cc(NC(=O)c2ccc(C(=O)O)cc2)cc([Si](C)(C)C)c1`, for which the EC50 in the assay with HL-60 [1] worked out at 0.03 µM. The molecule also returned a Relative activity in the assay on HL-60 [2] of 13.

On to `CC1=C(/C=C/C(C)=C/C=C/C(C)=C/C(=O)O)C(C)(C)CCC1` [TRETINOIN], for which the EC50 in the assay on HL-60 [1] was 0.0024 µM. This molecule also had a Relative activity with HL-60 [2] of 100.

Turning to `CC(C)(C)c1cc(NC(=O)c2ccc(C(=O)O)cc2)cc(C(C)(C)C)c1`, the EC50 in the assay on HL-60 [1] came out at 0.036 µM. Further, the Relative activity in the assay on HL-60 [2] came to 15.

For `CC(C)(C)c1cc(C(=O)Nc2ccc(C(=O)O)cc2)cc(C(C)(C)C)c1`, the EC50 with HL-60 [1] is 0.048 µM. The molecule further had a Relative activity with HL-60 [2] of 5.6.

In the case of `CCc1ccc(C(=O)/C=C/c2ccc(C(=O)O)cc2)cc1CC`, the EC50 with HL-60 [1] was determined as 0.17 µM.

Molecule `CC(C)(C)c1cccc(/C=C/c2ccc(C(=O)O)cc2)c1` displayed a Relative activity in the assay on HL-60 [2] of 13.

As to `C[Si](C)(C)c1cccc(NC(=O)c2ccc(C(=O)O)cc2)c1`, in the assay on HL-60 [1], the EC50 turned out to be 0.085 µM. The Relative activity in the assay on HL-60 [2] is on record as 2.4.

The molecule “N-(3,5-Bis-trimethylgermanyl-phenyl)-terephthalamic acid (Am55G)” displayed an ED50 in the assay on HL-60 [1] of 0.042 µM. Moreover, in the assay with HL-60 [2], the Relative activity came to 15.

With `CC(C)(C)c1cccc(C(=O)/C=C/c2ccc(C(=O)O)cc2)c1`, the EC50 in the assay with HL-60 [1] was 0.16 µM. In the assay with HL-60 [2], this molecule had a Relative activity of 0.81.

For the molecule `CC(C)(C)c1cccc(NC(=O)c2ccc(C(=O)O)cc2)c1`, in the assay with HL-60 [1], the EC50 was 0.7 µM. This molecule displayed a Relative activity in the assay on HL-60 [2] of 0.32.

For `CC1(C)CCC(C)(C)c2cc(NC(=O)c3ccc(C(=O)O)cc3)ccc21` [TAMIBAROTENE], the EC50 with HL-60 [1] is 0.00079 µM.

As to `C[Si](C)(C)c1cc(C(=O)Nc2ccc(C(=O)O)cc2)cc([Si](C)(C)C)c1` [AMSILAROTENE], the EC50 in the assay on HL-60 [1] is 0.0092 µM. The Relative activity with HL-60 [2] turned out to be 52.7.

With `C[Si](C)(C)c1cccc(C(=O)/C=C/c2ccc(C(=O)O)cc2)c1`, the EC50 with HL-60 [1] is 0.044 µM. Further, the Relative activity with HL-60 [2] worked out at 1.8.

Consider `C[Si](C)(C)c1cc(C(=O)/C=C/c2ccc(C(=O)O)cc2)cc([Si](C)(C)C)c1`, for which the EC50 with HL-60 [1] was 0.00014 µM. The Relative activity in the assay on HL-60 [2] is reported as 860.
